Source: BindingDB's records for doi:10.1016/j.bmcl.2009.02.010 (Konkuk University, 2009)

How the values were obtained:
[1] = target: T1, Replicase polyprotein 1ab (Severe acute respiratory syndrome coronavirus, UniProt P0C6X7); test: Inhibition of ATPase activity of SCV helicase assessed as phosphate release by colorimetric assay
How it was run: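 Purified SCV NTPase/helicase (400 nM in 50 mM Tris/HCl pH 6.6) preincubated with compounds for 5 min at rt. Stopped with malachite green/molybdate reagent in 1 M HCl. A620 read after 5 min, with phosphate from a standard curve.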

[2] = target: T1, Replicase polyprotein 1ab; test: Inhibition of SCV helicase assessed as duplex-DNA unwinding by FRET based assay
How it was run: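 Substrate was 25-bp dsDNA with a 20-dT 5′-overhang. SCV helicase (150 nM in 20 mM HEPES pH 7.4) preincubated with compounds for 5 min at rt. Started with 5X reaction solution (5 mM MgCl2, 45 mM ATP, 25 mM DTT, 100 nM dsDNA substrate as 5X concentrations), then 2 min at 37 °C. Stopped with EDTA plus unmodified trap oligomer, with FRET read-out.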

| SMILES | IC50 [1] [µM] | IC50 [2] [µM] |
| --- | --- | --- |
| O=C(O)C(=O)CC(=O)c1cccc(OCc2ccccc2)c1 | > 50 | > 50 |
| O=C(O)C(=O)CC(=O)c1ccccc1OCc1ccccc1 | > 50 | > 50 |
| O=C(O)C(=O)CC(=O)c1ccc(OCc2ccc(Cl)cc2)cc1 [4-(4-(4-chlorobenzyloxy)phenyl)-2-hydroxy-4-oxobut-2-enoic acid] | > 50 | > 50 |
